Bioassay records deposited in PubChem BioAssay by several laboratories.
An excerpt weighted towards active compounds, which were near 5.8% of everything screened.
RBBP9 inhibitor – human RBBP9 hydrolase inhibition | inhibition, % at 7.94 µM | AID 1515 | O75884 | recombinant RBBP9, FP-Rh probe fluorescence polarization | actives 0.2% (n = 220,000);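 active means inhibition above the campaign mean of all tested compounds plus 3 SD, cut at about 14% in these data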;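 further: plate controls were DMSO wells with RBBP9 for no effect and wells lacking RBBP9 protein for full effect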
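Assay system: recombinant human RBBP9; Reagent: Serine-hydrolase probe FP-Rh, 375 nM pre-mixing; Doses: 7.94 µM single dose, 0.794% DMSO; Incubation: 30 min then 45 min, 25 °C; Detection: fluorescence polarization (mP), excitation 525 nm, emission 598 nm; Evaluation: percent inhibition from mP, scaled between DMSO and no-protein wells.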
ROMK primary – modulates human ROMK potassium channel activity. P48048. Tet-inducible ROMK, thallium flux fluorescence; actives lie on both sides. B-score at 10 µM. actives 2% (n = 130,000). AID 1918;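 active means signal ratio slope over the read window, or its plate-corrected B-score, at least 3 SD from the plate mean, either direction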;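 further: B-score of the F/F0 ratio slope over 7 to 12 s after thallium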
Target sequence (P48048 whole entry, looked up): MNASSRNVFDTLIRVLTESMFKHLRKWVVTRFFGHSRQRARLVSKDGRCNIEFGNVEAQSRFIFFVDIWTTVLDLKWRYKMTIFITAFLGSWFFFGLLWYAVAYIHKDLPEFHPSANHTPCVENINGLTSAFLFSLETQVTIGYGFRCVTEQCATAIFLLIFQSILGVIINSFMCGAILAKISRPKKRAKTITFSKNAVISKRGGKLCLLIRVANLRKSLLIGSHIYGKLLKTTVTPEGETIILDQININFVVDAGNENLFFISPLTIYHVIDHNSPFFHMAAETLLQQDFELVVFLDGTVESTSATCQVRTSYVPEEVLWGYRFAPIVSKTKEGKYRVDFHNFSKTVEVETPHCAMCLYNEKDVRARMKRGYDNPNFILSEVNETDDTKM
p47phox inh – p47phox (human) inhibition | p47phox/p22phox peptide binding, fluorescence polarization, 2 h | P14598 | inhibition, % at 24.7 µM | actives 0.53% (n = 220,000);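 active means inhibition above about 30%, limit read from the data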;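 further: 0% = p47phox with labelled peptide and 100% = labelled peptide alone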
14-3-3 Bad PPI – disrupts binding of bovine 14-3-3 zeta to phospho-Bad peptide; inhibition, % at 21.7 µM; AID 781; actives 0.71% (n = 220,000); TR-FRET 14-3-3zeta/Dy647-pBad peptide displacement, 1 h;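 active means inhibition above about 70%, limit read from the data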;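 further: 0% = full 14-3-3 plus peptide FRET controls and 100% = background without 14-3-3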
Target sequence (P63103 whole entry, looked up): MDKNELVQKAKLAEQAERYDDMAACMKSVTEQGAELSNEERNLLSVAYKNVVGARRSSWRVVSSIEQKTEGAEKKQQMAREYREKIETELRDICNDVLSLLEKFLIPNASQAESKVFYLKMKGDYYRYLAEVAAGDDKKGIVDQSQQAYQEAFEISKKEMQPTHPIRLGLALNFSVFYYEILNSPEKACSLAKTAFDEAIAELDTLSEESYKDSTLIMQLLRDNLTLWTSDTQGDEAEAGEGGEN
KCC2 mod – KCC2 (human) Cl- transport modulation | AID 1456 | Q9H2X9 | actives 2.2% (n = 190,000) | KCC2 cells, thallium flux FluoZin-2 fluorescence | B-score of Tl+ flux slope (higher = more flux/activation; lower = inhibition) at 10 µM;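 active means thallium flux slope and its plate-corrected score both differing from the plate sample mean at a set confidence after two filtering rounds, in either direction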;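 further: slope of fluorescence scaled to starting intensity during 10 to 20 s after thallium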
WT yeast gro inh – growth inhibition of WT yeast, mitochondrial fusion screen. mitochondrial fusion phenotypic screen, WT strain. inhibition, % at 10 µM. actives 2.1% (n = 190,000); in the data active means inhibition above about 58%; tested in S. cerevisiae
ROMK retest – retested hit modulating human ROMK potassium channel; shares compounds with ROMK primary; ROMK thallium flux, fluorescence ratio; hits give low values; normalized thallium flux (F/F0 slope) at 10 µM; actives 54% (n = 3,000);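 active means Flux at 10 µM at least 3 SD below or above vehicle control mean in one or both replicates; inconclusive means no clear call, values can overlap the other calls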
* = called active by the depositor; i = inactive; u = inconclusive; x = no result given.

SMILES | RBBP9 inhibitor | ROMK primary | p47phox inh | 14-3-3 Bad PPI | KCC2 mod | WT yeast gro inh | ROMK retest
CCCCCCCOC(=O)C[N+](C)(C)CCOC1CC2CCC1(C)C2(C)C (stereo not drawn) | -5 | x | -2 | 27 | 1.4 | 78* | 0.043*
Cc1nc([N+](=O)[O-])c(Sc2nc3ccccc3n2C)n1Cc1ccccc1 | -7 | -3* | -3 | -8 | -3 | -16 | 0.056*
CC(C)CCNC(=O)NC(=O)CSc1ncccn1 | -5 | 0.21 | 0 | -3 | 0.94 | 2 | x
CCOC(=O)/C(C#N)=C\C=C1C=CN(C)C=C1 | -4 | x | -23 | -6 | i | -11 | x
CCCN(CCC)CC(O)CN1C(=O)N(CN2C(=O)N(CC(O)CN(CCC)CCC)C(=O)C2(C)C)C(C)(C)C1=O (stereo not drawn) | -4 | 0.26 | -12 | -16 | -0.3 | -16 | x
CCN(CC(=O)NCc1ccccc1Cl)CC(=O)Nc1c(F)cccc1F | -3 | 0.4 | 11 | 34 | 0.53 | x | x
S=C(Nc1ccc(Oc2ccccc2)cc1)N1CCN(c2ccccn2)CC1 | -5 | 2.6* | -3 | -12 | 0.014 | 25 | 0.082
CCN1CCN(CCNC(=O)c2ccc3c(c2)N(Cc2ccc(F)cc2)C(=O)/C(=C/c2ccccc2)S3)CC1 | -8 | -3.1* | 62* | 52 | -1.8 | 86* | 0.073
CCCC(=O)OCCNc1cc(Sc2nccn2C)c2nonc2c1[N+](=O)[O-] | -2 | -4.7* | -6 | -7 | -2.1 | 15 | 0.051*
CCCCCc1ccc(-c2ccc(=O)[nH]n2)cc1 | -6 | -0.31 | -9 | -5 | x | 19 | 0.072
O=C(Nc1nnc(C(F)(F)F)s1)c1ccc(Br)s1 | -2 | -3* | -5 | -4 | -0.98 | 63* | 0.09
Cc1onc(-c2ccccc2)c1C(=O)N=C(N)c1ccc(C(F)(F)F)cc1 | 3 | x | -6 | -19 | -0.44 | x | x
O=C(CSc1ccccc1)Nc1ccc(S(=O)(=O)Nc2ncccn2)cc1 | -7 | 0.59 | -3 | 0 | -0.55 | -2 | x
COc1ccc(NC(=S)NCCCCCC(=O)C[N+](=O)[O-])cc1 | 4 | 1.1* | 6 | -4 | 0.6 | 12 | 0.092
Cc1ccccc1N1C(=O)c2sc3nc4c(c(=O)n3c2C1=O)CCC4 | 2 | -3.1* | 69* | 2 | x | 3 | 0.078
O=C1NCCCc2c1oc1ccc(O)cc21 | -7 | x | 1 | -11 | 0.41 | -1 | x
Cc1csc2c(N3CCN(C(=O)Nc4ccc(OC(F)(F)F)cc4)CC3)ncnc12 | -18 | x | -3 | -8 | -3 | x | 0.072
CCNC(=O)NC(=O)C(C)OC(=O)c1cccn1C (stereo not drawn) | -4 | 0.093 | -12 | 1 | -0.061 | -25 | x
CN(C)S(=O)(=O)Oc1cccc(C(=O)Nc2ccc(Cl)cc2)c1 | -12 | x | 2 | -2 | -1.2 | 3 | 0.074
Cc1ccc(Cl)c(OC(=O)Cn2cnc3c2c(=O)n(C)c(=O)n3C)c1 | 0 | 0.015 | -4 | -17 | -1.7 | -7 | x
COc1ccccc1CN1C[C@@H]2C[C@@H](c3cccc(C)c3)N3CCC[C@@]23C1=O | 1 | 0.057 | -4 | -5 | x | 8 | x
Cc1cccc(NC(=O)C2(c3ccccc3)CC2(Cl)Cl)c1 (stereo not drawn) | -14 | 0.47 | -7 | -1 | -1 | 6 | x
OC(CNCCCCNCC(O)C(F)(F)F)C(F)(F)F (stereo not drawn) | -9 | 2.7* | -10 | -12 | 0.45 | 4 | 0.08
Cc1ccc(NC(=O)c2sc(N)nc2-c2ccc([N+](=O)[O-])cc2)c(C)c1 | -4 | x | -6 | -5 | -0.022 | x | x
O=C(O)c1ccccc1C(=O)Nc1ccc(Br)c2cccnc12 | -1 | 0.082 | -7 | -3 | 0.16 | -13 | x
SMILES | RBBP9 inhibitor | ROMK primary | p47phox inh | 14-3-3 Bad PPI | KCC2 mod | WT yeast gro inh | ROMK retest
CCSc1nnc(NC(=O)NCC(F)(F)F)s1 | -3 | 2.6* | -1 | 14 | -0.21 | 0 | 0.078
Cc1cc(N)n(-c2ccc(S(=O)(=O)c3ccc(C(C)C)cc3)cc2)n1 | -10 | -2 | -5 | -9 | -0.64 | -18 | x
O=C(CN1CCN(C(c2ccccc2)c2ccccc2)CC1)N1CCN(c2ccccc2)CC1 | 4 | -3.7* | -18 | 5 | 0.092 | x | 0.063*
CC(NCC(O)COC1CCC(C(C)(C)C)CC1)c1ccccc1 (stereo not drawn) | -9 | -2.3* | 5 | 6 | 0.85 | 72* | 0.058*
CCCCCCCCCCCCCCCCn1cc[n+](C)c1 | -7 | -2.2 | 102* | 95* | 0.34 | 96 | 0.065*
CCOc1cc(CNc2ccc3[nH]c(=O)[nH]c3c2)ccc1OCC(=O)NC(C)(C)C | 1 | x | 1 | 62 | 0.49 | x | x
O=C(O)c1nccnc1C(=O)Nc1ccccc1-c1ccccc1 | -5 | 1.6 | -21 | 0 | -0.022 | x | x
O=C(CCc1ccc(Oc2cc([N+](=O)[O-])cc([N+](=O)[O-])c2)cc1)N1CCCCCC1 | -5 | -2.9* | -13 | -1 | -1.8 | 66* | 0.064*
c1ccc(-c2nc3nonc3nc2-c2ccccc2)cc1 | 0 | -4.2* | -23 | 1 | 0.098 | 47 | 0.063*
Cc1cccc(NC(=O)c2cc([N+](=O)[O-])ccc2N2CCCCC2)n1 | -3 | -0.79 | -4 | -1 | 0.069 | 29 | x
CC(C)(C)c1ccc(-c2cn(-c3ccc(Br)cc3)c3[n+]2CCCS3)cc1 | -1 | -2.5* | -12 | -9 | 0.11 | 5 | 0.055*
CCOc1ccc(CN2CCN(CC(O)Cn3c4ccccc4c4ccccc43)CC2)cc1 (stereo not drawn) | -7 | -1.6 | 2 | 4 | 0.5 | 85 | x
CC1(C)CC(=O)C2=C(C1)N(CCN1CCOCC1)C1=C(C(=O)CC(C)(C)C1)C2c1cccc(Cl)c1 | -4 | -3* | -11 | -3 | x | 25 | 0.052*
CN(CC(=O)NCCc1ccccc1)S(=O)(=O)c1cccc2nsnc12 | -8 | 0.87 | -11 | -175 | -0.7 | -1 | x
CCOC(=O)c1ccccc1NC(=S)N1CC(C)CC(C)C1 (stereo not drawn) | 4 | x | -4 | -9 | -0.13 | 7 | 0.064*
CC(=O)c1cccc(NC(=O)CN2C(=S)NC(C)(C)CC2C)c1 (stereo not drawn) | -3 | 1.8 | -2 | -7 | -0.47 | 13 | x
CCC(C)(C)n1nnnc1C(C(C)C)N(CCN1CCOCC1)Cc1cc2cccc(C)c2[nH]c1=O (stereo not drawn) | -7 | -2.9* | -16 | 1 | -0.39 | 13 | 0.055*
COC(=O)c1ccccc1-c1ccc(C(c2c(C)[nH][nH]c2=O)c2c(C)[nH][nH]c2=O)o1 | 6 | -3.8* | -10 | -7 | 0.32 | -1 | u
COc1ccc(OC)c(CNC(=O)CCCc2cn(C)c3ccccc23)c1 | 0 | 1.3* | 0 | -10 | -2.5 | -6 | u
CCC(C)N1C(=O)CCC1C(=O)O (stereo not drawn) | 5 | -8.2* | -5 | 4 | 0.47 | -5 | 0.08
O=C(CSc1nnc2c(n1)[nH]c1ccccc12)Nc1cccc(S(=O)(=O)N2CCOCC2)c1 | -4 | x | -20 | -1 | -0.56 | x | x
